In brackets after ≈: the same amount, converted by molar mass. Activity calls are given as the source filed them. The calls are words filed in the database; no cut-off is given here.
Tests used:
[1] = tested on: Trypanosoma brucei brucei; experiment: Resistance factor, ratio of EC50 for diminazene, pentamidine and melaminophenyl arsenical-resistant bloodstream trypomastigote stage of Trypanosoma brucei brucei B48 harboring TbAT1 deletions to EC50 for bloodstream trypomastigote stage of wild-type Trypanosoma brucei brucei Lister 427; format: functional
[2] = target: T1, Alternative oxidase, mitochondrial (Trypanosoma brucei brucei, UniProt Q26710); experiment: Inhibition of recombinant Trypanosoma brucei brucei alternative oxidase using ubiquinol-1 as substrate incubated for 2 mins followed by substrate addition by spectrophotometric method
T1 sequence (Q26710 whole entry): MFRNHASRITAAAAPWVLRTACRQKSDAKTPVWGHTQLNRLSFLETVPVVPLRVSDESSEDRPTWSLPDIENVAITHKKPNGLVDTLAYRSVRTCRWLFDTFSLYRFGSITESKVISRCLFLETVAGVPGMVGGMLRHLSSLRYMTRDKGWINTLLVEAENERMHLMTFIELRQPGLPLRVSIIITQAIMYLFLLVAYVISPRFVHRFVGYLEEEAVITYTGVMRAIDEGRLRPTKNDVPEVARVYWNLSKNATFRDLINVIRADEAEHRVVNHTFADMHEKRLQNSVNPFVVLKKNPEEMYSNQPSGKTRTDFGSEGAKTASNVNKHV
Method in brief: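 The assay measured inhibition of the ubiquinol oxidase activity of purified recombinant ∆MTS-TAO from T. b. brucei.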

[3] = tested on: Trypanosoma brucei brucei; experiment: Antiparasitic activity against bloodstream trypomastigote stage of wild type Trypanosoma brucei brucei Lister 427 after 48 hrs by resazurin dye based fluorescence assay; format: functional, organism-based
Method in brief: (§1)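 Bloodstream trypomastigotes of T. b. brucei s427 (wild type) were tested, both with and without glycerol. EC50 values are the mean of 3 experiments ± SEM.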

[4] = Selectivity index, ratio of CC50 for HEK293T cells to EC50 for bloodstream trypomastigote stage of wild type Trypanosoma brucei brucei Lister 427; format: toxicity; settings: human; read-out: Ratio CC50/EC50
Method in brief: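 The selectivity index was calculated as CC50 in HEK cells divided by EC50 against wild-type T. b. brucei s427 bloodstream trypomastigotes.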

[5] = Cytotoxicity against HEK293T cells after 30 hrs by resazurin dye based fluorescence assay; format: cell-based, HEK-293T; settings: human
Method in brief: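 Cytotoxicity was measured on human embryonic kidney (HEK) cells and reported as CC50. Values are the mean of 3 experiments ± SEM.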

[6] = tested on: Trypanosoma brucei brucei; experiment: Resistant factor, ratio of EC50 for pentamidine-resistant bloodstream trypomastigote stage of Trypanosoma brucei brucei harboring AQP1 to 3 deletions to EC50 for bloodstream trypomastigote stage of wild-type Trypanosoma brucei brucei Lister 427 in presence of glycerol; format: functional
[7] = tested on: Trypanosoma brucei brucei; experiment: Resistant factor, ratio of EC50 for bloodstream trypomastigote stage of wild-type Trypanosoma brucei brucei Lister 427 assessed as inhibition of respiration in presence of glycerol to EC50 for bloodstream trypomastigote stage of wild-type Trypanosoma brucei brucei Lister 427 assessed as inhibition of respiration in absence of glycerol; format: functional
[8] = Dissociation constant, pKa of the compound; format: physicochemical
[9] = tested on: Trypanosoma brucei brucei; experiment: Antiparasitic activity against bloodstream trypomastigote stage of wild type Trypanosoma brucei brucei Lister 427 at 100 uM after 48 hrs by resazurin dye based fluorescence assay; format: functional, organism-based
[10] = Selectivity index, ratio of CC50 for HEK293T cells to EC50 for pentamidine-resistant bloodstream trypomastigote stage of Trypanosoma brucei brucei harboring AQP1 to 3 deletions; format: toxicity; settings: human; read-out: Ratio CC50/EC50
[11] = tested on: Trypanosoma brucei brucei; experiment: Antiparasitic activity against bloodstream trypomastigote stage of wild type Trypanosoma brucei brucei Lister 427 after 48 hrs in presence of glycerol by resazurin dye based fluorescence assay; format: functional; settings: Lister 427, 48 h; method in brief: as §1
[12] = target: T1, Alternative oxidase, mitochondrial; experiment: Binding affinity to recombinant Trypanosoma brucei brucei 427 alternative oxidase expressed in Escherichia coli BL21 cells using ubiquinol-1 as substrate by spectrophotometric method

Structure (SMILES)	Ratio EC50 [1]	IC50 [2]	EC50 ([3]; Lister 427, 48 h)	selectivity ratio [4]	CC50 at 30 h [5]	further results
O=C(O)c1ccc(OCCCCCCCCCCCCC[P+](c2ccccc2)(c2ccccc2)c2ccccc2)cc1O.[Br-]	<1	> 5 µM	0.086 µM	227	19.6 µM	Ratio EC50 [6]: >2
COC(=O)c1ccc(OCCCCCCCCCCCCCBr)cc1O	<1	> 5 µM	8.1 µM	3.5	28.6 µM	Ratio EC50 [7]: <1
O=C(O)c1ccc(OCCCCCCCCCC[P+](c2ccccc2)(c2ccccc2)c2ccccc2)cc1O.[Br-]	<1	> 5 µM	0.73 µM	11	8.2 µM	Ratio EC50 [7]: <1
C/C(=C\CO)CC/C=C(\C)COc1ccc(C(=O)O)c(F)c1	<1	1.1 µM				pKa [8]: < 5; Activity [9]: inactive
COc1cc(OCCCCCCCCCCCCCBr)cc(O)c1C=O	<1	2.3 µM				Activity [9]: inactive
C/C(=C\CO)CC/C=C(\C)COc1ccc(C(=O)O)c(C)c1	<1	0.92 µM				pKa [8]: < 5; Activity [9]: inactive
O=C(NO)c1ccccc1O [SALICYLHYDROXAMIC ACID]			62.9 µM			
C/C(=C\CO)CC/C=C(\C)COc1ccc(C(=O)O)c(O)c1	<1	2.1 µM				pKa [8]: < 5; Activity [9]: inactive
COC(=O)c1ccc(OCCCCCCCCCCCCC[n+]2cccc3ccccc32)cc1C.[Br-]	<1	> 5 µM	0.16 µM	1.9	0.3 µM	
CCOC(=O)c1c(C)cc(OCCCCCCCCCCCCCBr)cc1O	<1	> 5 µM	8.9 µM	3.3	29.6 µM	Ratio EC50 [7]: <1
Cc1cc(OCCCCCCCCCCCCC[n+]2cccc3ccccc32)ccc1C(=O)O.[Br-]	<1	> 5 µM	10.6 µM	2.3	24.4 µM	
CCOC(=O)c1c(C)cc(OC/C(C)=C/CC/C(C)=C/CC/C(C)=C/COC(C)=O)cc1O	<1	> 5 µM	6.6 µM	3.1	20.8 µM	
COC(=O)c1ccc(OCCCCCCCCCCCCC[P+](c2ccccc2)(c2ccccc2)c2ccccc2)cc1C.[Br-]	<1	> 5 µM	0.018 µM	19	0.35 µM	Ratio EC50 [6]: >2
COC(=O)c1ccc(OC/C(C)=C/CC/C(C)=C/COC(C)=O)cc1C	<1	> 5 µM	17 µM	2.7	45.1 µM	
CC(=O)OC/C=C(\C)CC/C=C(\C)COC(=O)c1ccc(OC/C(C)=C/CC/C(C)=C/COC(C)=O)cc1O	<1	> 5 µM				
COC(=O)c1ccc(OCCCCCCCCCCCCC[n+]2cccc3ccccc32)cc1F.[Br-]	<1	> 5 µM	2.4 µM	1.4	3.36 µM	Ratio EC50 [7]: <1
COC(=O)c1ccc(OC/C(C)=C/CC/C(C)=C/CO)cc1C	<1	1.69 µM			> 100 µM	Activity [9]: inactive
C/C(=C\CO)CC/C=C(\C)COc1ccc(C(=O)O)cc1	<1	2.4 µM				pKa [8]: < 5; Activity [9]: inactive
Cc1cc(OCCCCCCCCCCCCC[P+](c2ccccc2)(c2ccccc2)c2ccccc2)cc(O)c1C(=O)O.[Br-]	<1	0.0042 µM	0.013 µM	64	0.83 µM	Ratio EC50 [7]: <1; selectivity ratio [10]: 230
COC(=O)c1ccc(OC/C(C)=C/CC/C(C)=C/CO)cc1F	<1	> 5 µM			> 100 µM	Activity [9]: inactive
COC(=O)c1ccc(OC/C(C)=C/CC/C(C)=C/COC(C)=O)cc1F	<1					

Structure (SMILES)	Ratio EC50 [1]	IC50 [2]	EC50 ([3]; Lister 427, 48 h)	selectivity ratio [4]	CC50 at 30 h [5]	further results
COC(=O)c1c(C)cc(OCCCCCCCCCCCCC[P+](c2ccccc2)(c2ccccc2)c2ccccc2)cc1O.[Br-]	<1					Ratio EC50 [6]: >2
COC(=O)c1cc(OCCCCCCCCCCCCC[P+](c2ccccc2)(c2ccccc2)c2ccccc2)ccc1O.[Br-]	<1	0.012 µM	0.028 µM		0.64 µM	
C/C(=C\Cc1c(O)c(Cl)c(C)c(C=O)c1O)CC/C=C(\C)[C@@H]1CC(=O)C(C)(C)O1 [ASCOFURANONE]						MIC ([3]; Lister 427, 48 h): 250 µM (≈ 105 µg/mL); MIC [11]: 0.03 µM
COC(=O)c1ccc(OCCCCCCCCCCCCCBr)cc1C	<1					Activity [3]: inactive
Cc1cc(OCCCCCCCCCCCCC[P+](c2ccccc2)(c2ccccc2)c2ccccc2)ccc1C(=O)O.[Br-]	<1	> 5 µM	0.19 µM	22	4.24 µM	Ratio EC50 [7]: <1
N=C(N)c1ccc(OCCCCCOc2ccc(C(=N)N)cc2)cc1 [PENTAMIDINE]			0.0042 µM			
COC(=O)c1ccc(OC/C(C)=C/CC/C(C)=C/CO)cc1O	<1					
COC(=O)c1ccc(OCCCCCCCCCCCCC[P+](c2ccccc2)(c2ccccc2)c2ccccc2)cc1O.[Br-]	<1	0.015 µM	0.018 µM			
O=C(O)c1ccc(OCCCCCCCCCCCCC[P+](c2ccccc2)(c2ccccc2)c2ccccc2)cc1F.[Br-]	<1	> 5 µM	0.037 µM	225	8.35 µM	Ratio EC50 [6]: >2
CC(=O)OC/C=C(\C)CC/C=C(\C)COC(=O)c1ccc(O)cc1O	<1	0.0091 µM			> 20 µM	Ratio EC50 [7]: <1
O=Cc1ccc(OCCCCCCCCCCCCCBr)cc1O		0.073 µM	17.6 µM			
CCOC(=O)c1ccc(OC/C(C)=C/CC/C(C)=C/CO)cc1O	<1	> 5 µM				
O=Cc1ccc(OCCCCCCCCCCCCC[n+]2cccc3ccccc32)cc1O		1.23 µM	1.75 µM	> 114	> 200 µM	
C/C(=C\CO)CC/C=C(\C)CC/C=C(\C)COc1cc(C)c(C(=O)O)c(O)c1	<1	0.0031 µM				pKa [8]: < 5; Activity [9]: inactive
COC(=O)c1ccc(OC/C(C)=C/CC/C(C)=C/COC(C)=O)cc1O	<1	> 5 µM	19.3 µM	1.7	31.8 µM	
CCOC(=O)c1c(C)cc(OCCCCCCCCCCCCC[n+]2cccc3ccccc32)cc1O.[Br-]	<1	> 5 µM	0.29 µM	2.1	0.61 µM	
COC(=O)c1ccc(OCCCCCCCCCCCCCBr)cc1F	<1					Activity [3]: inactive
COC(=O)c1ccc(OCCCCCCCCCC[P+](c2ccccc2)(c2ccccc2)c2ccccc2)cc1O.[Br-]	<1	> 5 µM	0.002 µM	184	0.44 µM	
COC(=O)c1ccc(OCCCCCCCCCCCCC[P+](c2ccccc2)(c2ccccc2)c2ccccc2)cc1F.[Br-]	<1	0.74 µM	0.05 µM	4.5	0.22 µM	Ratio EC50 [6]: >2
CC(C)=CCOc1ccc(C(=O)O)c(O)c1						Ki [12]: 5 µM
